Several values for one entry are separate records, joined by “and”; a condition that tells them apart may be missing. Identical values can stand only once. Like-named read-outs stand apart in the source and are kept apart here.
Experiments:
[1] = target: T1, CpIMPDH (Cryptosporidium parvum, UniProt Q8T6T2); test: Steady-state kinetics of CpIMPDH; assay type: biochemical; details: for D2Okcat (solvent deuterium isotope effect on kcat): dinucleotide varied, 500 μM IMP, H2O vs D2O
T1 sequence (Q8T6T2 1-400): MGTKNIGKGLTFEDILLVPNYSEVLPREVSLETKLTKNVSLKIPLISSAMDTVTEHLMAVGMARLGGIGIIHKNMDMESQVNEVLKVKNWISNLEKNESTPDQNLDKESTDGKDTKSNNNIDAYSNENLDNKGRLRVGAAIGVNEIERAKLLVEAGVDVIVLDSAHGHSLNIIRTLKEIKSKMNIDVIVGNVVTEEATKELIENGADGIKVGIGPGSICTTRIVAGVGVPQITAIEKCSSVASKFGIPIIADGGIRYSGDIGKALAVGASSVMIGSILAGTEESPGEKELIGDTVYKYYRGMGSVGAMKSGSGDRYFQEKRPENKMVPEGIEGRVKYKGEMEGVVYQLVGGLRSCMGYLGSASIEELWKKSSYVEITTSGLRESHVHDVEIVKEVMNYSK

[2] = target: T2, TfIMPDH (Tritrichomonas foetus, UniProt P50097); test: Inhibition by ligands of the dinucleotide site, TfIMPDH; assay type: biochemical
T2 sequence (P50097 1-503): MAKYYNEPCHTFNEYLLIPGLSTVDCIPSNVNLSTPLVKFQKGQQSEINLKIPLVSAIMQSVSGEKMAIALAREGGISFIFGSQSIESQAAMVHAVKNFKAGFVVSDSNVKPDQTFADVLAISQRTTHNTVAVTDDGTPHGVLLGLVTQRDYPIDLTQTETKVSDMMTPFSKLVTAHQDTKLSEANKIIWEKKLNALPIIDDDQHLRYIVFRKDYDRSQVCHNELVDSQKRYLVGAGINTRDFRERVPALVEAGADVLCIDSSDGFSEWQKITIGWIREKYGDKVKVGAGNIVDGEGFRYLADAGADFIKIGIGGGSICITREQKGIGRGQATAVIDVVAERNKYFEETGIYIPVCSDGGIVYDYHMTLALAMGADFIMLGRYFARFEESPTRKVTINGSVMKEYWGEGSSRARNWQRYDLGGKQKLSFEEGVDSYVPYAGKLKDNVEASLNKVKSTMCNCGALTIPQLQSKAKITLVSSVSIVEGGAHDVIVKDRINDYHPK

[3] = target: T1, CpIMPDH; test: Pre-steady-state kinetics and global fits of the CpIMPDH reaction; assay type: biochemical
[4] = target: T3, hIMPDH2 (Homo sapiens, UniProt P12268); details: cited from earlier work
[5] = target: T3, hIMPDH2; test: Steady-state kinetics of hIMPDH2; assay type: biochemical; details: NAD^+ varied, 400 μM IMP, H2O vs D2O
Outline: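 Buffer was 50 mM Tris-HCl pH 8.0, 100 mM KCl, 1 mM DTT, made in H2O or D2O, with D2O meter readings adjusted by adding 0.4. Runs were at 25 °C. […] Steady-state parameters came from eq 2.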

[6] = target: T1, CpIMPDH; test: Equilibrium dissociation constants by intrinsic protein fluorescence; assay type: binding; details: for Kd: free enzyme, 50 mM Tris-HCl, pH 8.0, 100 mM KCl, 1 mM DTT, 25 °C
[7] = target: T2, TfIMPDH; details: refs 14 and 23; cited from earlier work
[8] = target: T3, hIMPDH2; test: Pre-steady-state kinetics and global fits of the hIMPDH2 reaction; assay type: biochemical; details: for Kapp ([NAD^+] at 1/2 kmax) / kmax/Kapp / kmax: fluorescence; for kmax: NAD^+ varied, 4 μM enzyme
[9] = target: T1, CpIMPDH; details: cited from earlier work
[10] = target: T3, hIMPDH2; details: cited from earlier work; remark: listed apart in the source
[11] = target: T1, CpIMPDH; test: XMP binding kinetics by stopped-flow protein fluorescence; details: 0.4 μM enzyme, 30 or 120 μM XMP, 25 °C
[12] = substrate: NC(=O)c1ccc[n+]([C@@H]2O[C@H](COP(=O)([O-])OP(=O)(O)OC[C@H]3O[C@@H](n4cnc5c(N)ncnc54)[C@H](O)[C@@H]3O)[C@@H](O)[C@H]2O)c1; test: Pre-steady-state kinetics and global fits of the CpIMPDH reaction; assay type: biochemical, Cryptosporidium parvum; details: other: calculated from global-fit rate constants (eq 12)

With `CC(=O)c1ccc[n+]([C@@H]2O[C@H](COP(=O)([O-])OP(=O)(O)OC[C@H]3O[C@@H](n4cnc5c(N)ncnc54)[C@H](O)[C@@H]3O)[C@@H](O)[C@H]2O)c1` [APAD^+, 3-acetylpyridine adenine dinucleotide] the “D2Okcat (solvent deuterium isotope effect on kcat)” value (from here on “D2Okcat”) [1] was 3.3 and 3.3 ± 0.1 and the Km ([1]; read-out: KM dinucleotide, pH 8.0, 25 °C, APAD^+ at saturating IMP (500 μM)) was 190 ± 9 µM.

Work on `NC(=O)c1ccc[n+]([C@@H]2O[C@H](COP(=O)([O-])OP(=O)(O)OC[C@H]3O[C@@H](n4cnc5c(N)ncnc54)[C@H](O)[C@@H]3O)[C@@H](O)[C@H]2O)c1` [NAD^+, nicotinamide adenine dinucleotide] yielded a Kd [2] of 70 µM, a Kd ([3]; Kintr (intrinsic binding constant), NAD^+, derived from the global fits, Kc = 4) of 300 µM and a kmax/Kapp ([3]; monitored by absorbance) of 80000 M⁻¹ s⁻¹. For the same molecule, the “Kapp ([NAD^+] at 1/2 kmax)” value ([3]; monitored by absorbance, 500 μM IMP) was 510 ± 90 µM, the “kmax (maximal kobs of burst, kburst)” value ([3]; monitored by absorbance, NAD^+ varied, 500 μM IMP) was 41 ± 2 s⁻¹ and the kmax/Kapp ([3]; monitored by fluorescence) was 56000 M⁻¹ s⁻¹. The “Kapp ([NAD^+] at 1/2 kmax)” value ([3]; monitored by fluorescence, 500 μM IMP) was 290 ± 60 µM, the “kmax (maximal kobs of burst)” value ([3]; monitored by fluorescence, NAD^+ varied, 500 μM IMP) was 16 s⁻¹ and 16 ± 1 s⁻¹ and the “D2Okcat” value [1] was 2.6 and 2.6 ± 0.1. For the same molecule, the kcat ([4]; NAD^+ reaction, pH 8.0, 25 °C) was 0.39 ± 0.01 ^c s^−1, the Km ([4]; read-out: KM dinucleotide) was 6 ± 1 µM and the “k12/k11 = Kii (NAD^+ binding to E-XMP*)” value ([4]; value fixed for global fitting) was 590 µM. The “D2Okcat” value [5] was 1.8 ± 0.1, the Kd ([6]; Kd) was 14 ± 1 µM and the Kii [7] was 6.8 ± 1.8 mM. The Kd ([8]; Kintr (intrinsic binding constant), NAD^+, derived from the global fits, Kc ≤0.2) was 590 µM, the “Kapp ([NAD^+] at 1/2 kmax)” value ([8]; burst phase) was 86 ± 5 µM and the kmax/Kapp ([8]; burst phase) was 140000 M⁻¹ s⁻¹. The kmax ([8]; burst phase) was 12 ± 1 s⁻¹, the “Kapp ([NAD^+] at 1/2 kmax)” value ([8]; lag phase) was 68 ± 1 µM and the kmax/Kapp ([8]; lag phase) was 340000 M⁻¹ s⁻¹. It also gave a kmax ([8]; lag phase) of 23 ± 1 s⁻¹.

In the case of `Nc1ncnc2c1ncn2[C@@H]1O[C@H](COP(=O)(O)OP(=O)(O)O)[C@@H](O)[C@H]1O` [ADP, adenosine-5′-diphosphate], the Ki [9] is given as 42000 ± 6000 µM and the Ki [7] is given as 31000 ± 2000 µM.

In the case of `O=c1[nH]c(=O)c2ncn([C@@H]3O[C@H](COP(=O)(O)O)[C@@H](O)[C@H]3O)c2[nH]1` [XMP, xanthosine 5′-monophosphate], the Kd [10] is given as 140 µM, the “rate of XMP binding / release (too fast to measure)” value [11] is given as no less than 200 s⁻¹ and the Kd ([6]; Kd) is given as 5.6 ± 0.6 µM.

For `NC(=O)c1csc([C@@H]2O[C@H](CO)[C@@H](O)[C@H]2O)n1` [Tz, 2-β-D-ribofuranosylthiazole-4-carboxamide], the Ki [7] is given as 50000 ± 10000 µM.

Molecule `Nc1nc2c(ncn2[C@@H]2O[C@H](COP(=O)(O)O)[C@@H](O)[C@H]2O)c(=O)[nH]1` [GMP, guanosine monophosphate] has a Kd [6] of 4.8 ± 0.6 µM.

In the case of `NC(=O)C1=CN([C@@H]2O[C@H](COP(=O)(O)OP(=O)(O)OC[C@H]3O[C@@H](n4cnc5c(N)ncnc54)[C@H](O)[C@@H]3O)[C@@H](O)[C@H]2O)C=CC1` [NADH, reduced nicotinamide adenine dinucleotide], the Kd [6] is reported as 2.3 ± 0.2 µM and the “factor of greater affinity of NADH than NAD^+” value ([6]; ratio of Kd values) is reported as 6.

B1: CpIMPDH (Cryptosporidium parvum) (protein)
chain: T1 sequence (Q8T6T2 1-400)
In the case of B1, the Km [12] is reported as 40 µM.
